The source of these data is ChEMBL document CHEMBL3046167, “Activity of meadowfoam (Limnanthes alba) seed meal glucolimnanthin degradation products against soilborne pathogens” (J Agric Food Chem, 2012).

The term mortality denotes the share of the test organisms that died. The EC50 is the midpoint of the concentration-response curve.

Converted amounts (≈) assume the structure as drawn. The source made the active and inactive calls. The calls are words filed in the database; no cut-off is given here.

In assay [1] the test system is Globisporangium irregulare. Nature of the assay: Antiparasitic activity against Pythium irregulare assessed as culture diameter at 0.15 mg/ml after 24 hr. Type of assay: functional. Put shortly: (§1)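 P. irregulare: 3-mm agar plugs from 1-week cultures (20 °C, dark) were placed in wells with water plus test solution in DMSO (final 2% DMSO). Exposure was 24 h at 25 °C in the dark. Plugs were then rinsed, blotted and placed on PDA with 250 mg/L ampicillin. Colony diameter was measured after 48 h at 20 °C, excluding dead plugs, and expressed as % of the water control. EC50 was derived by regression. Eight wells per concentration.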

For assay [2], the system named is Globisporangium irregulare. Kind of assay: Antiparasitic activity against Pythium irregulare assessed as culture diameter after 24 hr. In kind it is functional, organism-based. Put shortly: as §1
Assay [3] deals with Globisporangium irregulare. Nature of the assay: Antiparasitic activity against Pythium irregulare assessed as culture diameter at 0.75 mg/ml after 24 hr. In kind it is functional. Put shortly: as §1
The subject of assay [4] is Meloidogyne hapla. Kind of assay: Antiparasitic activity against Meloidogyne hapla J2 assessed as larvicidal activity after 24 hr. The conditions noted are these: J2, 24 h. Type of assay: functional, organism-based. Put shortly:
(§2)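 M. hapla J2 (tomato-cultured isolate) in 96-well plates, 40–60 J2 per well in water with test solution in DMSO (final DMSO 2% v/v). Incubated covered in the dark at 25 °C for 24 h, then mortality scored visually. Compounds were then removed and replaced with water, and mortality was rescored after another 24 h. EC50 was taken from dose-response regression. Eight wells per concentration; experiments were run at least twice.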

The subject of assay [5] is Globisporangium irregulare. Kind of assay: Antiparasitic activity against Pythium irregulare assessed as culture diameter at 0.3 mg/ml after 24 hr. Type of assay: functional. Put shortly:
as §1

Assay [6] concerns Globisporangium irregulare. Kind of assay: Antiparasitic activity against Pythium irregulare assessed as culture diameter at <= 0.3 mg/ml after 24 hr. Type of assay: functional, organism-based. Put shortly:
as §1

Assay [7] concerns Meloidogyne hapla. Kind of assay: Antiparasitic activity against Meloidogyne hapla J2 assessed as larvicidal activity for 24 hr measured after replacement with water. In kind it is functional, organism-based. The conditions noted are these: J2, 24 h. Put shortly:
as §2

The subject of assay [8] is Globisporangium irregulare. Nature of the assay: Antiparasitic activity against Pythium irregulare assessed as culture diameter at 0.05 mg/ml after 24 hr. In kind it is functional. Put shortly: as §1
In assay [9] the test system is Globisporangium irregulare. Nature of the assay: Antiparasitic activity against Pythium irregulare assessed as culture diameter at 0.5 mg/ml after 24 hr. In kind it is functional. Put shortly: as §1
For assay [10], the system named is Verticillium dahliae. Nature of the assay: Antiparasitic activity against Verticillium dahliae assessed as culture diameter at 0.001 mg/ml after 24 hr. Type of assay: functional. Put shortly:
(§3)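 V. dahliae: 3-mm plugs from 3-week cultures (20 °C, dark) were exposed for 24 h at 25 °C in wells of water with 2% DMSO and test compound. Plugs were then rinsed, blotted and plated on PDA with 250 mg/L ampicillin. Diameter was measured after 1 week at 20 °C, excluding non-growing plugs, and expressed as % of the water control. Eight wells per concentration.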

Assay [11] deals with Verticillium dahliae. Kind of assay: Antiparasitic activity against Verticillium dahliae assessed as culture diameter at 0.01 mg/ml after 24 hr. Type of assay: functional. Put shortly: as §3
Assay [12] deals with Verticillium dahliae. Nature of the assay: Antiparasitic activity against Verticillium dahliae assessed as culture diameter at 0.08 mg/ml after 24 hr. In kind it is functional. Put shortly:
as §3

Assay [13] has as its system Globisporangium irregulare. Nature of the assay: Antiparasitic activity against Pythium irregulare assessed as culture diameter at 0.025 mg/ml after 24 hr. In kind it is functional. Put shortly: as §1
Assay [14] has as its system Verticillium dahliae. Nature of the assay: Antiparasitic activity against Verticillium dahliae assessed as culture diameter at 0.005 mg/ml after 24 hr. In kind it is functional. Put shortly: as §3
Assay [15] relates to Globisporangium irregulare. Nature of the assay: Antiparasitic activity against Pythium irregulare assessed as culture morality after 24 hr. In kind it is functional, organism-based. Put shortly: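 P. irregulare plugs were exposed in wells to compounds in 2% DMSO for 24 h at 25 °C, then rinsed and plated on ampicillin-amended PDA. Plugs failing to grow were counted as dead, giving percentage mortality per treatment. EC50 was estimated from dose-response regression. Eight replicate wells per concentration; experiments were run at least twice.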

For assay [16], the system named is Verticillium dahliae. Kind of assay: Antiparasitic activity against Verticillium dahliae assessed as culture diameter at 0.05 mg/ml after 24 hr. Type of assay: functional. Put shortly: as §3
The test system of assay [17] is Globisporangium irregulare. Kind of assay: Antiparasitic activity against Pythium irregulare assessed as culture diameter at 0.075 mg/ml after 24 hr. In kind it is functional. Put shortly: as §1
Assay [18] has as its system Globisporangium irregulare. Nature of the assay: Antiparasitic activity against Pythium irregulare assessed as culture diameter at 0.2 mg/ml after 24 hr. In kind it is functional. Put shortly: as §1
Assay [19] relates to Verticillium dahliae. Nature of the assay: Antiparasitic activity against Verticillium dahliae assessed as culture diameter at 0.2 mg/ml after 24 hr. Type of assay: functional. Put shortly:
as §3

Assay [20] relates to Verticillium dahliae. Nature of the assay: Antiparasitic activity against Verticillium dahliae assessed as culture diameter at 0.1 mg/ml after 24 hr. In kind it is functional. Put shortly: as §3
The subject of assay [21] is Verticillium dahliae. Kind of assay: Antiparasitic activity against Verticillium dahliae assessed as culture diameter at 0.03 mg/ml after 24 hr. Type of assay: functional. Put shortly:
as §3

The test system of assay [22] is Verticillium dahliae. Kind of assay: Antiparasitic activity against Verticillium dahliae assessed as culture diameter after 24 hr. Type of assay: functional, organism-based. Put shortly: as §3
The test system of assay [23] is Globisporangium irregulare. Nature of the assay: Antiparasitic activity against Pythium irregulare assessed as culture diameter at 0.1 mg/ml after 24 hr. Type of assay: functional. Put shortly:
as §1

Assay [24] relates to Verticillium dahliae. Kind of assay: Antiparasitic activity against Verticillium dahliae assessed as culture diameter at 0.02 mg/ml after 24 hr. Type of assay: functional. Put shortly: as §3

In the case of `COc1cccc(CC(N)=S)c1`, in [1], the mortality at 150 µg/mL was determined as 0%. For the same compound, the EC50 stood at 750 mg/L (≈ 4140 µM) in assay [2], 245 mg/L (≈ 1350 µM) in the assay with Meloidogyne hapla [4] and 584 mg/L (≈ 3220 µM) in the assay on Meloidogyne hapla [7]. In addition, the mortality at 750 µg/mL in [3] amounted to 0%. Also, the mortality at 300 µg/mL in assay [5] amounted to 0%. Further, in assay [6], the outcome was inactive. Moreover, the mortality at 50 µg/mL in assay [8] was 0%. For the same compound, the mortality at 500 µg/mL in assay [9] worked out at 0%.

As for `COc1cccc(CN=C=S)c1` [3-METHOXYBENXYL ISOTHIOCYANATE], the mortality at 150 µg/mL in [1] was 88%. The mortality at 1 µg/mL in the assay with Verticillium dahliae [10] stood at 0%. Besides, the mortality at 10 µg/mL in the assay on Verticillium dahliae [11] was found to be 0%. Moreover, the mortality at 80 µg/mL with Verticillium dahliae [12] is 7%. Also, the mortality at 25 µg/mL in [13] was determined as 0%. For the same compound, the mortality at 5 µg/mL with Verticillium dahliae [14] was 0%. Moreover, the EC50 in [15] turned out to be 50 mg/L (≈ 279 µM); in the assay on Meloidogyne hapla [4] it was 2 mg/L (≈ 11.2 µM); in the assay on Meloidogyne hapla [7] it was 3 mg/L (≈ 16.7 µM); in the assay with Verticillium dahliae [22], 100 mg/L (≈ 558 µM). Moreover, the mortality at 50 µg/mL in the assay with Verticillium dahliae [16] worked out at 19%; in [8], 54%. In assay [17], the mortality at 75 µg/mL was determined as 56%. Further, the figures for the mortality at 200 µg/mL (in assay [18]; in the assay with Verticillium dahliae [19]) were 88% and 69%, respectively. Besides, the mortality at 100 µg/mL in the assay with Verticillium dahliae [20] came out at 50%; in assay [23], 63%. For the same compound, the mortality at 30 µg/mL in the assay on Verticillium dahliae [21] is 0%. The mortality at 20 µg/mL in the assay on Verticillium dahliae [24] was 0%.
